The format of this data set is in vitro ADME, bovine. As to conditions: healthy explants; 24 h absorption, 7-day desorption in 10x PBS. In outline: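 After 24 h uptake of 30 µM 5-FAM-labelled peptide at 37 °C, bovine cartilage disks were desorbed in 1x or 10x PBS with protease inhibitors for up to 7 days. The bath was changed daily and desorbed peptide was read by plate reader. % retention is moles remaining in tissue after desorption divided by moles taken up at 24 h. Mean ± SD, n=6–8 explants, ≥4 animals.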

As to (ARRRAARA)4 [CPC +16], the “% CPC desorbed in 10x PBS over 7 days” value is recorded as “about 40%”.

Values taken from paper PMC6551323 (Acta biomaterialia, 2018).
